pIC50: −log10 of the molar value.
target: T1, Prostaglandin G/H synthase 1 (Ovis aries, UniProt P05979); experiment: Inhibition of ovine COX1 assessed as PGF2alpha production from PGH2 after 5 mins by enzyme immunoassay
T1 sequence (P05979 whole entry): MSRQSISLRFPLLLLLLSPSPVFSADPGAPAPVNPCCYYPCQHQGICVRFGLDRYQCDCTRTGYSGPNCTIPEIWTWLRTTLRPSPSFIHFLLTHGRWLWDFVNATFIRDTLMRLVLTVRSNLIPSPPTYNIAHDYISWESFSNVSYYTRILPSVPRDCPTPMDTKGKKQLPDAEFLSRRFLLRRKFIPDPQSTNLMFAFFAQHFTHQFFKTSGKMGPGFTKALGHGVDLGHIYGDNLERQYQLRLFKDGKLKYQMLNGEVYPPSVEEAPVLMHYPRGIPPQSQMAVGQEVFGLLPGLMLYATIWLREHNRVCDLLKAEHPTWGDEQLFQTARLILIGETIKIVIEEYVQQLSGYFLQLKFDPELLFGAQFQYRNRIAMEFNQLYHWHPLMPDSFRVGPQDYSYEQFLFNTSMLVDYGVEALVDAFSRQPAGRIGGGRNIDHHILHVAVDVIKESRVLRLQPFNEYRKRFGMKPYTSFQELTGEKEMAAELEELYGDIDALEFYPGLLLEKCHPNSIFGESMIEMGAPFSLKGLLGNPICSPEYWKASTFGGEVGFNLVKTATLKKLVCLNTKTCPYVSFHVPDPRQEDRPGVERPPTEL
Summary of the method: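 Ovine COX-1 in reaction buffer with 2 mM phenol and heme, preincubated with six test concentrations (1 mL final) for 5 min at 37 °C. Arachidonic acid was then added and the reaction stopped with 1 M HCl after 2 min. Prostanoids were reduced with stannous chloride and quantified by competitive acetylcholinesterase-tracer EIA (Ellman's reagent, 410 nm). IC50 came from concentration–inhibition curves, duplicate determinations.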

pIC50, < 4.30:
FC(F)(F)c1[nH]nc(-c2ccc(Cl)cc2)c1N=Nc1ccccc1Cl [3-(4-Chlorophenyl)-4-(2-(2-chlorophenyl)hydrazono)-5-trifuoromethyl)-4H-pyrazole]
FC(F)(F)c1cc(N=Nc2c(-c3ccc(Cl)cc3)n[nH]c2C(F)(F)F)cc(C(F)(F)F)c1 [3-(4-Chlorophenyl)-4-(2-(3,5-bis(trifluoromethyl)phenyl)hydrazono)-5-trifuoromethyl)-4H-pyrazole]
COc1ccc(N=Nc2c(-c3ccc(Cl)cc3)n[nH]c2C(F)(F)F)cc1 [3-(4-Chlorophenyl)-4-(2-(4-methoxyphenyl)hydrazono)-5-trifuoromethyl)-4H-pyrazole]
O=[N+]([O-])c1ccc(/N=N/c2c(-c3ccc(Cl)cc3)n[nH]c2C(F)(F)F)cc1 [3-(4-Chlorophenyl)-4-(2-(4-nitrophenyl)hydrazono)-5-trifuoromethyl)-4H-pyrazole]

Reference: BindingDB's records for doi:10.1016/j.bmc.2011.04.027 (University of Mansoura, 2011)
